In ChEMBL document CHEMBL1143377, “Design, synthesis, and evaluation of potent, nonpeptidic mimetics of second mitochondria-derived activator of caspases” (J Med Chem, 2009):

Assays:
MDA-MB-231 [1] = assay: cells; details: Homo sapiens, MDA-MB-231, 96 h
MDA-MB-231 [2] = assay: Induction of apoptosis in human MDA-MB-231 cells assessed as increase in caspase 8 activation after 24 hrs by Western blotting; format: functional, cell-based
Procedure, shortened: (§1)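 MDA-MB-231 breast cancer cells were exposed to Smac mimetics for 24 hours. Cell proteins were then probed on Western blots with specific antibodies against cIAP-1, XIAP, cleaved caspase-8, pro- and cleaved caspase-3, and cleaved PARP. GAPDH served as the loading control.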

MDA-MB-231 [3] = assay: Induction of apoptosis in human MDA-MB-231 cells assessed as PARP cleavage after 24 hrs by Western blotting; format: functional, cell-based
Procedure, shortened: as §1

MDA-MB-231 [4] = assay: Induction of cIAP1 degradation in human MDA-MB-231 cells after 24 hrs by Western blotting; format: functional, cell-based
Procedure, shortened: as §1

MDA-MB-231 [5] = assay: Induction of apoptosis in human MDA-MB-231 cells assessed as increase in caspase 3 activation after 24 hrs by Western blotting; format: functional, cell-based
Procedure, shortened: as §1

IC50 (MDA-MB-231 [1]) [nM] | Compound | Activity (MDA-MB-231 [2]) | Activity (MDA-MB-231 [3]) | Activity (MDA-MB-231 [4]) | Activity (MDA-MB-231 [5])
26 | CN[C@@H](C)C(=O)N[C@H]1C/C=C\C[C@H]2[C@@H](Cc3ccccc3)C[C@@H](C(=O)N[C@@H]3CCCc4ccccc43)N2C1=O |  |  |  | 
 | CN[C@@H](C)C(=O)N[C@H]1CCCC[C@H]2[C@@H](Cc3ccccc3)C[C@@H](C(=O)N[C@@H]3CCCc4ccccc43)N2C1=O | Dose-dependent effect | Dose-dependent effect | Dose-dependent effect | Dose-dependent effect
259 | CN[C@@H](C)C(=O)N[C@H]1CCCC[C@H]2CC[C@@H](C(=O)NC(c3ccccc3)c3ccccc3)N2C1=O | Dose-dependent effect | Dose-dependent effect | Dose-dependent effect | Dose-dependent effect
 | CN[C@@H](C)C(=O)N[C@H]1CCCC[C@H]2CC[C@@H](C(=O)N[C@@H]3CCCc4ccccc43)N2C1=O | Dose-dependent effect | Dose-dependent effect | Dose-dependent effect | Dose-dependent effect
